Screens (PubChem)
In the library only some 3.5% were active in any assay of this set; here they are far more common.
RGS4 inh = inhibitors of human RGS4; P49798; 0.45% of 310,000 active; HEK293 M3R/RGS4 inducible, Fluo-4 calcium flux; stronger effect = higher value; triggered by carbachol at its EC20; B-score at 10 µM;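 active = B-score, a plate-corrected calcium signal, over three deviations above library mean, with baseline fluorescence within five deviations of library mean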;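 note: RGS4 expression induced by doxycycline in cells with stable M3 receptor; B-score is computed from the integrated fluorescence ratio over baseline after carbachol; higher B-score means a larger calcium signal and so more RGS4 inhibition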
Target sequence (P49798 whole entry, looked up): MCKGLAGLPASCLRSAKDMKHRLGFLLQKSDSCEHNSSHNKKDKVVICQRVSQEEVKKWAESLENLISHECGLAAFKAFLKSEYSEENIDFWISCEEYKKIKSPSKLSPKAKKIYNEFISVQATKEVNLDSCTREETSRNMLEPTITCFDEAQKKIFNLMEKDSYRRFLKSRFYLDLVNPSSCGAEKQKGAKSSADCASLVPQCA
MrgX1 antagonist = human MrgX1 receptor antagonism, primary screen; MRGX1-HEK293 calcium flux, Fluo-4, BAM8-22 antagonism; stronger effect = lower value; B-score at 10 µM; 1.3% of 310,000 active; AID 588676;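 active = calcium-response B-score plate-corrected more than 3 library SD below zero, starting fluorescence within 5 deviations, no agonist response on first addition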;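 note: peak minus trough fluorescence over baseline after final BAM8-22 challenge near maximal dose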
Target sequence (Q96LB2 whole entry, looked up): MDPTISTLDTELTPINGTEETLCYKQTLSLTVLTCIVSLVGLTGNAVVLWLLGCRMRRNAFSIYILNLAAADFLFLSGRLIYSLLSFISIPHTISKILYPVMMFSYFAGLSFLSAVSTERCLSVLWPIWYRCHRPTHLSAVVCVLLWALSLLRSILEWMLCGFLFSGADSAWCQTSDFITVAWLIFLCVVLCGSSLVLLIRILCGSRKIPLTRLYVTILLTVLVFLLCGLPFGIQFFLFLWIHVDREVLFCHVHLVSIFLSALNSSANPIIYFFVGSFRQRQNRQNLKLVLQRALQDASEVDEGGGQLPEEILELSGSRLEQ
RGS4 act = RGS4 potentiation or activation | AID 463111 | 0.92% of 310,000 active | HEK293 M3R/inducible RGS4, carbachol calcium flux Fluo4; stronger effect = lower value | B-score at 10 µM;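 active = B-score of the integrated calcium signal more than 4 SD below the library mean, with starting fluorescence not abnormally high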;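 note: negative B-score means reduced calcium response which marks RGS4 activation or potentiation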
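Material: M3R-expressing HEK293 line, RGS4 induced by doxycycline | Schedule: Overnight RGS4 induction, 30 min dye load 37 °C, 20 min compound RT | Measured by: Fluo4 fluorescence kinetic imaging of calcium | Read-out: Integrated calcium ratio converted to B score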
MrgX1 ag = agonists of human MrgX1 receptor; 0.44% of 310,000 active; MrgX1-HEK293 cells, Fluo-4 calcium fluorescence, agonist mode; stronger effect = higher value; B-score at 10 µM; AID 588627; Q96LB2;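 active = calcium response B-score plate-corrected fluorescence ratio at least 3 library SD, with starting fluorescence B-score inside 5 SD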
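Assay system: stable human MrgX1 HEK293 cell line. Quantity: 15,000 cells per well. Schedule: cells plated overnight, dye loaded 0.5 h 37 °C, 0.5 h room temperature. Detection: Fluo-4 NW calcium-flux fluorescence, kinetic read. Read-out basis: peak-minus-minimum fluorescence over baseline, converted to B scores. Control set: positive and negative control wells on each plate.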
MrgX1 allo act = human MrgX1 positive allosteric modulation, primary screen | Q96LB2 | MrgX1-HEK293, Fluo-4 calcium flux, FDSS; stronger effect = higher value | 0.63% of 310,000 active | AID 588675 | B-score at 10 µM;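 active = plate-corrected calcium response at least 3 library SD above typical, normal starting fluorescence, not activating the receptor alone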;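 note: compound read alongside a low EC10 to EC30 dose of BAM8-22 agonist; peak minus trough fluorescence over baseline measured at the second addition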
MrgX1 ant reconf = human MrgX1 receptor antagonism, re-confirmation screen | shares compounds with MrgX1 antagonist | MrgX1-HEK293, BAM8-22 calcium flux, Fluo-4; stronger effect = lower value | remaining BAM8-22 calcium response % of control (stronger effect = lower value), % at 10 µM | 19% of 2,300 active | AID 602420;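 active = remaining agonist calcium response no higher than 100% minus 3 SD of agonist-only control wells, with starting fluorescence near control levels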;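 note: agonist BAM8-22 given at a near maximal EC90 to ECmax level; peak minus minimum fluorescence divided by baseline after agonist addition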
HEK293 Ca flux = activity in parental HEK293 cells lacking MrgX1 | shares compounds with MrgX1 antagonist | Fluo-4 calcium fluorescence, FDSS | fluorescence ratio F(max-min)/F0 at 10 µM | 2% of 4,000 active;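 active = duplicate-averaged calcium fluorescence ratio at least three times the standard deviation of buffer wells, a nonspecific response in parental cells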
HEK293 Ca counter = activity in parental HEK293 cells without MrgX1 | shares compounds with MrgX1 antagonist | parental HEK293 calcium flux, Fluo-4 fluorescence ratio; stronger effect = higher value | fluorescence ratio F(max-min)/F0 at 10 µM | 0.4% of 4,000 active;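 active = calcium fluorescence ratio, averaged over duplicates, at least 3 SD of the buffer-well ratio, meaning a nonspecific response in receptor-free cells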;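 note: untransfected parental HEK293 lacking MrgX1 used as counterscreen for MrgX1 allosteric activators; fluorescence change taken during the second addition on a kinetic imager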
HEK293 Ca cntr2 = MrgX1 activator counter-screen hit in parental HEK293 cells; 8.7% of 4,000 active; Fluo-4 calcium fluorescence (FDSS); stronger effect = higher value; fluorescence ratio F(max-min)/F0 at 10 µM; shares compounds with MrgX1 antagonist;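 active = calcium fluorescence ratio at least three times the spread of buffer wells, meaning a non-specific response in parental cells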
* = called active by the depositor; i = inactive; / = no result shown.

SMILES | RGS4 inh | MrgX1 antagonist | RGS4 act | MrgX1 ag | MrgX1 allo act | MrgX1 ant reconf | HEK293 Ca flux | HEK293 Ca counter | HEK293 Ca cntr2
Cc1ccccc1N1CCN(C2CCCN(C(=O)c3ccccn3)C2)CC1 (stereo not given) | i | i | i | i | i | / | / | / | /
O=C(Nc1ccc(S(=O)(=O)Nc2ccccc2)cc1)c1ccc(CN2CCOCC2)cc1 | i | -4.6* | i | i | i | 79%* | i | i | i
COc1ccc(Br)cc1CNC(=O)C1CCN(c2nnc(N3CCCC3=O)s2)CC1 | i | i | i | i | i | / | / | / | /
Cn1c(=O)oc2cc(S(=O)(=O)N3CCCC(C(=O)NCCN4CCOCC4)C3)ccc21 (stereo not given) | / | -4.6* | / | i | i | i | i | i | i
CCOC(=O)N1CCC(NC(=O)CN(C)S(=O)(=O)c2cc3c(cc2Cl)NC(=O)CO3)CC1 | i | -5.2* | i | i | i | i | i | i | i
Cc1nc2ccccc2c(-c2ccccc2)c1CC(=O)O | i | i | i | i | i | / | / | / | /
NC(=O)CCN(C1CCCCC1)S(=O)(=O)c1cccc2nsnc12 | i | i | i | i | i | / | / | / | /
CC(=Nc1ccccc1O)c1sc2ccccc2c1O | i | i | i | i | i | / | / | / | /
COc1ccc(NC(=O)CN2CCOCC2)cc1 | i | i | i | i | i | / | / | / | /
COc1cc(OC)cc(C(=O)NC(=S)Nc2ccc(NC(=O)c3ccco3)cc2)c1 | i | -5.1* | i | i | i | i | i | i | i
Cc1ccc(-c2nnc(CSc3nnc(C)s3)o2)cc1 | i | -5.9* | i | i | i | i | i | i | i
COc1ccc(C(C(=O)NC2CCCC2)N(Cc2cccnc2)C(=O)c2snc(C(N)=O)c2N)cc1 (stereo not given) | i | i | i | i | i | / | / | / | /
COc1ccc(Nc2nc(N)nc(CSc3nccc(C)n3)n2)cc1 | i | -9.5* | i | i | i | i | i | i | i
Cc1cnn(Cc2cccnc2)c1N | i | i | i | i | i | / | / | / | /
COc1ccc(-c2sc(C(=O)c3ccc(Cl)cc3Cl)cc2CC(=O)O)cc1 | i | i | i | i | i | / | / | / | /
Cc1ccc(C(c2nnnn2C2CCCC2)N2CCN3CCCC3C2)cc1 (stereo not given) | i | -6.4* | i | i | i | i | i | i | i
CCC1CCCCN1C(=S)Nc1ccc(OC(F)F)cc1 (stereo not given) | i | i | i | i | i | / | / | / | /
CCNc1nc2c(c(=O)[nH]c(=O)n2C)n1CC(C)C | i | -4.6* | i | i | i | i | i | i | i
CCCOc1ccc(-c2nc(SCc3ccccc3)[nH]c(=O)c2C#N)cc1OC | i | i | i | i | i | / | / | / | /
CCCC[n+]1c(-c2ccc(Cl)cc2Cl)csc1Nc1ccccc1 | i | i | i | i | i | / | / | / | /
O=C(O)CCN1C(=O)NC2(CCCC2)C1=O | i | -7.3* | i | i | i | i | i | i | i
COc1ccc(-n2c(Cc3cccn3C)nnc2SCC(=O)Nc2ccc(C)c(Cl)c2)cc1 | i | -4.8* | i | i | i | i | i | i | i
CCC(=O)Nc1nc(N)n(-c2ccccc2)n1 | i | -6.9* | i | i | i | i | i | i | i
O=C(COC(=O)c1cccs1)c1ccc2ccccc2c1 | i | -5.6* | i | i | i | i | i | i | i
O=C(c1ccco1)N1CCN(C(=O)C2Cc3ccccc3CN2S(=O)(=O)c2ccc(F)cc2)CC1 (stereo not given) | i | i | i | i | i | / | / | / | /
SMILES | RGS4 inh | MrgX1 antagonist | RGS4 act | MrgX1 ag | MrgX1 allo act | MrgX1 ant reconf | HEK293 Ca flux | HEK293 Ca counter | HEK293 Ca cntr2
O=C(COc1ccc(Cl)cc1)NCCc1ccccn1 | i | -5.2* | i | i | i | 85%* | i | i | i
CCOC(=O)c1c(CN2CCN(C)CC2)n(C)c2cc(Br)c(OC)cc12 | i | i | i | i | i | / | / | / | /
CN(C)C(CNC(=O)c1ccc(NS(=O)(=O)c2ccc(F)cc2)cc1)c1ccco1 (stereo not given) | i | -6.1* | i | i | i | i | i | i | i
COc1ccc(CNc2oc(COc3ccccc3)nc2C#N)cc1 | i | i | i | i | i | / | / | / | /
CC(=O)c1ccc(OC(=O)CCc2nc3ccccc3s2)cc1 | i | i | i | i | i | / | / | / | /
CCCCn1c(N)c(N(CCOC)C(=O)C2CC(=O)N(Cc3ccc(C)cc3)C2)c(=O)[nH]c1=O (stereo not given) | i | i | i | i | i | / | / | / | /
O=C(CSc1nnc(CNC(=O)c2cccs2)o1)NC1CCCCC1 | i | -7.1* | i | i | i | i | i | i | i
CC1=Nc2ccc3ccccc3c2C1(C)C | i | -5.8* | i | i | i | i | i | i | i
Nn1c(SCC(=O)N2CCOCC2)nnc1-c1ccccc1Cl | i | -6.2* | i | i | i | 74%* | i | i | i
COc1ccc2c(c1)CCCN2C(N)=O | i | -4.9* | i | i | i | i | i | i | i
CC1CCC(C(C)C)C(OC(=O)Cn2c(-c3ccc(Cl)cc3)[n+](C)c3ccccc32)C1 (stereo not given) | i | -9.9* | -8.6* | i | i | 45%* | i | i | i
COc1ccc(CCNC(=O)c2ccc(OC)c(OC)c2)cc1OC | i | -6.8* | i | i | i | i | i | i | i
